Laboratory results reported in ChEMBL document CHEMBL4033712, “Synthesis and biological evaluation of new C-12(α/β)-(N-) sulfamoyl-phenylamino-14-deoxy-andrographolide derivatives as potent anti-cancer agents” (Bioorg Med Chem Lett, 2017).

What was measured:
Assay type in all cases: functional
CCRF-CEM = assay: Growth inhibition of human CCRF-CEM cells incubated for 48 hrs by sulforhodamine B assay
Method in brief: (§1)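 NCI-60 five-dose screen at 0.01, 0.1, 1, 10 and 100 µM, 48 h incubation, sulforhodamine B end point. GI50 (50% decrease in net growth), TGI (total growth inhibition) and LC50 (net 50% loss of initial cells) taken from log concentration versus % growth inhibition curves.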

HL-60(TB) = assay: Growth inhibition of human HL-60(TB) cells incubated for 48 hrs by sulforhodamine B assay; settings: HL-60, 48 h
Method in brief: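 NCI-60 five-dose screen at 0.01, 0.1, 1, 10 and 100 µM for 48 h, sulforhodamine B read-out. GI50 taken from log concentration versus % growth inhibition curves as the concentration giving 50% decrease in net cell growth.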

K562 = assay: Growth inhibition of human K562 cells incubated for 48 hrs by sulforhodamine B assay; settings: K562, 48 h; method in brief: as §1
RPMI-8226 = assay: Growth inhibition of human RPMI8226 cells incubated for 48 hrs by sulforhodamine B assay; settings: RPMI-8226, 48 h
Method in brief: (§2)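 NCI 60 human tumour cell line panel, five-dose study at 0.01, 0.1, 1, 10 and 100 µM, 48 h incubation. Sulforhodamine B protein-binding dye end point. GI50 (50% decrease in net cell growth), TGI (total growth inhibition) and LC50 (net 50% loss of initial cells) read from log concentration versus % growth inhibition curves.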

HOP-62 = assay: Growth inhibition of human HOP62 cells incubated for 48 hrs by sulforhodamine B assay; settings: HOP-62, 48 h; method in brief: as §1
NCI-H23 = assay: Growth inhibition of human NCI-H23 cells incubated for 48 hrs by sulforhodamine B assay; settings: NCI-H23, 48 h; method in brief: as §1
NCI-H322M = assay: Growth inhibition of human NCI-H322M cells incubated for 48 hrs by sulforhodamine B assay; method in brief: as §1
NCI-H460 = assay: Growth inhibition of human NCI-H460 cells incubated for 48 hrs by sulforhodamine B assay; settings: NCI-H460, 48 h; method in brief: as §1
NCI-H522 = assay: Growth inhibition of human NCI-H522 cells incubated for 48 hrs by sulforhodamine B assay; settings: NCI-H522, 48 h; method in brief: as §1
HT-29 = assay: Growth inhibition of human HT-29 cells incubated for 48 hrs by sulforhodamine B assay; settings: HT-29, 48 h; method in brief: as §1
KM12 = assay: Growth inhibition of human KM12 cells incubated for 48 hrs by sulforhodamine B assay; settings: KM12, 48 h; method in brief: as §1
SF-539 = assay: Growth inhibition of human SF539 cells incubated for 48 hrs by sulforhodamine B assay; settings: SF-539, 48 h; method in brief: as §2
U-251 = assay: Growth inhibition of human U251 cells incubated for 48 hrs by sulforhodamine B assay; settings: U-251, 48 h; method in brief: as §2
LOX IMVI = assay: Growth inhibition of human LOXIMVI cells incubated for 48 hrs by sulforhodamine B assay; method in brief: as §1
SK-MEL-28 = assay: Growth inhibition of human SK-MEL-28 cells incubated for 48 hrs by sulforhodamine B assay; settings: SK-MEL-28, 48 h; method in brief: as §2
UACC-257 = assay: Growth inhibition of human UACC257 cells incubated for 48 hrs by sulforhodamine B assay; settings: UACC-257, 48 h; method in brief: as §2
IGROV-1 = assay: Growth inhibition of human IGROV1 cells incubated for 48 hrs by sulforhodamine B assay; settings: IGROV-1, 48 h; method in brief: as §1
OVCAR-3 = assay: Growth inhibition of human OVCAR3 cells incubated for 48 hrs by sulforhodamine B assay; settings: OVCAR-3, 48 h; method in brief: as §1
OVCAR-4 = assay: Growth inhibition of human OVCAR4 cells incubated for 48 hrs by sulforhodamine B assay; settings: OVCAR-4, 48 h; method in brief: as §1
OVCAR-8 = assay: Growth inhibition of human OVCAR8 cells incubated for 48 hrs by sulforhodamine B assay; settings: OVCAR-8, 48 h; method in brief: as §1
786-0 = assay: Growth inhibition of human 786-0 cells incubated for 48 hrs by sulforhodamine B assay; settings: 786-0, 48 h; method in brief: as §1
A498 = assay: Growth inhibition of human A498 cells incubated for 48 hrs by sulforhodamine B assay; settings: A498, 48 h; method in brief: as §1
ACHN = assay: Growth inhibition of human ACHN cells incubated for 48 hrs by sulforhodamine B assay; method in brief: as §1
CAKI-1 = assay: Growth inhibition of human Caki1 cells incubated for 48 hrs by sulforhodamine B assay; settings: CAKI-1, 48 h; method in brief: as §1
SN12C = assay: Growth inhibition of human SN12C cells incubated for 48 hrs by sulforhodamine B assay; method in brief: as §2
UO-31 = assay: Growth inhibition of human UO31 cells incubated for 48 hrs by sulforhodamine B assay; settings: UO-31, 48 h; method in brief: as §2
DU-145 = assay: Growth inhibition of human DU145 cells incubated for 48 hrs by sulforhodamine B assay; settings: DU-145, 48 h; method in brief: as §1
BT-549 = assay: Growth inhibition of human BT549 cells incubated for 48 hrs by sulforhodamine B assay; settings: BT-549, 48 h; method in brief: as §1
[1] = read-out: LC50 (the source's name)

Molecule `C=C1CC[C@@H]2[C@](C)(COC(C)=O)[C@H](OC(C)=O)CC[C@@]2(C)[C@H]1CC(Nc1ccc(S(=O)(=O)Nc2nccs2)cc1)C1=CCOC1=O` (some centres undefined) has a GI50 (CCRF-CEM) of 2.28 µM, a TGI (CCRF-CEM) of 6.76 µM and a CC50 (CCRF-CEM; [1]) of over 100 µM. It also gave a GI50 (HL-60(TB)) of 3.01 µM, a TGI (HL-60(TB)) of 13.3 µM and a CC50 (HL-60(TB); [1]) of over 100 µM. For the same molecule, the GI50 (K562) was 3.6 µM, the TGI (K562) was 29 µM and the CC50 (K562; [1]) was over 100 µM. For the same molecule, the GI50 (RPMI-8226) was 2.49 µM, the TGI (RPMI-8226) was 7.62 µM and the CC50 (RPMI-8226; [1]) was over 100 µM. The GI50 (HOP-62) was 13.8 µM, the TGI (HOP-62) was 27.5 µM and the CC50 (HOP-62; [1]) was 54.7 µM. For the same molecule, the GI50 (NCI-H23) was 10 µM, the TGI (NCI-H23) was 24.8 µM and the CC50 (NCI-H23; [1]) was 61.6 µM. It also gave a GI50 (NCI-H322M) of 12 µM, a TGI (NCI-H322M) of 24.9 µM and a CC50 (NCI-H322M; [1]) of 51.6 µM. It also gave a GI50 (NCI-H460) of 10.7 µM, a TGI (NCI-H460) of 25.3 µM and a CC50 (NCI-H460; [1]) of 59.9 µM. For the same molecule, the GI50 (NCI-H522) was 1.72 µM, the TGI (NCI-H522) was 4.32 µM and the CC50 (NCI-H522; [1]) was 21.2 µM. For the same molecule, the GI50 (HT-29) was 2.17 µM, the TGI (HT-29) was 4.7 µM and the CC50 (HT-29; [1]) was 15.8 µM. The GI50 (KM12) was 7.57 µM, the TGI (KM12) was 21.7 µM and the CC50 (KM12; [1]) was 53.3 µM. The GI50 (SF-539) was 2.35 µM, the TGI (SF-539) was 6.31 µM and the CC50 (SF-539; [1]) was 23.5 µM. The GI50 (U-251) was 1.86 µM, the TGI (U-251) was 3.5 µM and the CC50 (U-251; [1]) was 6.57 µM. For the same molecule, the GI50 (LOX IMVI) was 1.59 µM, the TGI (LOX IMVI) was 3.31 µM and the CC50 (LOX IMVI; [1]) was 6.92 µM. The GI50 (SK-MEL-28) was 3.95 µM, the LC50 (50% net cell kill) (SK-MEL-28) was 41.8 µM and the TGI (SK-MEL-28) was 15.1 µM. The GI50 (UACC-257) was 2.55 µM, the TGI (UACC-257) was 5.61 µM and the CC50 (UACC-257; [1]) was 17.2 µM. The GI50 (IGROV-1) was 4.54 µM, the TGI (IGROV-1) was 17.1 µM and the CC50 (IGROV-1; [1]) was 47.5 µM. It also gave a GI50 (OVCAR-3) of 1.88 µM, a TGI (OVCAR-3) of 3.64 µM and a CC50 (OVCAR-3; [1]) of 7.06 µM. The GI50 (OVCAR-4) was 4.53 µM, the LC50 (OVCAR-4) was 43.9 µM and the TGI (OVCAR-4) was 17.7 µM. The GI50 (OVCAR-8) was 3.14 µM, the TGI (OVCAR-8) was 10.8 µM and the CC50 (OVCAR-8; [1]) was 47.7 µM. It also gave a GI50 (786-0) of 2.54 µM, an LC50 (concentration giving net 50% loss of initial cells) (786-0) of 23.6 µM and a TGI (786-0) of 6.74 µM. For the same molecule, the GI50 (A498) was 18.2 µM, the LC50 (concentration giving net 50% loss of initial cells) (A498) was 58.5 µM and the TGI (A498) was 32.6 µM. For the same molecule, the GI50 (ACHN) was 5.99 µM, the TGI (ACHN) was 18.9 µM and the CC50 (ACHN; [1]) was 45 µM. For the same molecule, the GI50 (CAKI-1) was 3.8 µM, the TGI (CAKI-1) was 14.2 µM and the CC50 (CAKI-1; [1]) was 37.7 µM. The GI50 (SN12C) was 1.87 µM, the TGI (SN12C) was 4.39 µM and the CC50 (SN12C; [1]) was 14.3 µM. The GI50 (UO-31) was 4.07 µM, the LC50 (concentration giving net 50% loss of initial cells) (UO-31) was 41.8 µM and the TGI (UO-31) was 16.1 µM. The GI50 (DU-145) was 4.47 µM, the TGI (DU-145) was 15.8 µM and the CC50 (DU-145; [1]) was 39.8 µM. For the same molecule, the GI50 (BT-549) was 2.43 µM, the TGI (BT-549) was 6.5 µM and the CC50 (BT-549; [1]) was 23.1 µM.
